Data: ChEMBL document CHEMBL5338714, “Design, synthesis and biological evaluation of biphenyl-benzamides as potent FtsZ inhibitors” (Eur J Med Chem, 2022)
Converted amounts (≈) assume the structure as drawn.

Legend:
Staphylococcus aureus [1] = assay: Antibacterial activity against Staphylococcus aureus ATCC25923 assessed as bacterial growth inhibition incubated for 18 hrs by CLSI based broth microdilution method; assay type: functional
Summary of the method: (§1)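 CLSI broth microdilution. Log-phase bacteria in Mueller Hinton broth added to 2-fold serial dilutions spanning 128 to 0.25 or 2 to 0.004 µg/mL. Incubated aerobically for 18 h at 37 °C, then OD600 read. MIC is the lowest concentration giving ≥90% growth inhibition; three independent assays.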

Bacillus subtilis [2] = assay: Antibacterial activity against Bacillus subtilis 618 assessed as bacterial growth inhibition incubated for 18 hrs by CLSI based broth microdilution method; assay type: functional; summary of the method: as §1
Bacillus subtilis [3] = assay: Antibacterial activity against Bacillus subtilis BS01 assessed as bacterial growth inhibition incubated for 18 hrs by CLSI based broth microdilution method; assay type: functional; summary of the method: as §1
Escherichia coli = assay: Antibacterial activity against Escherichia coli 25922 assessed as bacterial growth inhibition incubated for 18 hrs by CLSI based broth microdilution method; assay type: functional; summary of the method: as §1
Klebsiella pneumoniae = assay: Antibacterial activity against Klebsiella pneumoniae 14578 assessed as bacterial growth inhibition incubated for 18 hrs by CLSI based broth microdilution method; assay type: functional
Summary of the method: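 Broth microdilution to CLSI guidelines. Log-phase bacteria grown in Mueller Hinton broth, diluted, then exposed to 2-fold serial dilutions of compound (128 to 0.25 µg/mL or 2 to 0.004 µg/mL). Incubated aerobically 18 h at 37 °C. Growth read as OD600. MIC = lowest concentration giving ≥90% growth inhibition. Three independent assays.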

[4] = Selectivity index, ratio of CC50 for African green monkey Vero cells to MIC for Bacillus subtilis ATCC9372; assay type: toxicity, cell-based; conditions: read-out: Selectivity Index
Summary of the method: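 CC50 in Vero cells (72 h Alamar blue) divided by broth microdilution MIC against B. subtilis ATCC9372.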

Staphylococcus aureus [5] = assay: Bactericidal activity against Staphylococcus aureus ATCC25923 incubated for 24 hrs by broth microdilution method; assay type: functional
Summary of the method: (§2)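 MBC from the broth microdilution plates (MHB, 2-fold dilutions). After 24 h, 5 µL aliquots from clear wells were plated on LB agar and incubated aerobically 24 h at 37 °C, then colonies counted. MBC = lowest concentration with no colonies.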

Bacillus subtilis [6] = assay: Bactericidal activity against Bacillus subtilis ATCC9372 incubated for 24 hrs by broth microdilution method; assay type: functional; summary of the method: as §2
Bacillus subtilis [7] = assay: Selectivity ratio of MBC for Bacillus subtilis ATCC9372 to MIC for Bacillus subtilis ATCC9372; assay type: functional
Summary of the method: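 After 24 h of broth microdilution, 5 µL from clear wells plated on LB agar and incubated aerobically for 24 h at 37 °C. MBC is the lowest concentration with no colonies. Ratio is MBC over MIC, with ≤4 taken as bactericidal and >4 as bacteriostatic.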

Bacillus subtilis [8] = assay: Induction of morphological changes in Bacillus subtilis ATCC9372 assessed as increase in cell length at MIC incubated for 3 hrs by microscopic analysis (reference value: 10 um); assay type: functional
[9] = Metabolic stability in rat liver microsomes assessed as compound remaining preincubated for 5 mins followed by NADPH addition measured after 30 mins by LC/MS analysis; assay type: ADME, Microsome; conditions: time 35 min, read-out: Stability
Summary of the method: (§3)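 Liver microsomes (final protein 0.75 mg/mL) with compound in 100 mM phosphate buffer pH 7.4, preincubated 5 min at 37 °C. Reaction started with NADPH regeneration system, stopped at 5, 15, 30 and 45 min with acetonitrile containing internal standard. Percent remaining measured by LC/MS, with ketanserin as reference; variation given as RSD of area ratio.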

[10] = Metabolic stability in rat liver microsomes assessed as compound remaining preincubated for 5 mins followed by NADPH addition measured after 15 mins by LC/MS analysis; assay type: ADME, Microsome; conditions: time 20 min, read-out: Stability; summary of the method: as §3
[11] = Metabolic stability in rat liver microsomes assessed as compound remaining preincubated for 5 mins followed by NADPH addition measured immediately by LC/MS analysis; assay type: ADME, Microsome; conditions: read-out: Stability
[12] = Metabolic stability in human liver microsomes assessed as compound remaining preincubated for 5 mins followed by NADPH addition measured after 5 mins by LC/MS analysis; assay type: ADME, Microsome; conditions: time 10 min, read-out: Stability; summary of the method: as §3
[13] = Metabolic stability in human liver microsomes assessed as compound remaining preincubated for 5 mins followed by NADPH addition measured after 15 mins by LC/MS analysis; assay type: ADME, Microsome; conditions: time 20 min, read-out: Stability; summary of the method: as §3
[14] = Metabolic stability in human liver microsomes assessed as compound remaining preincubated for 5 mins followed by NADPH addition measured after 30 mins by LC/MS analysis; assay type: ADME, Microsome; conditions: time 35 min, read-out: Stability; summary of the method: as §3
[15] = Metabolic stability in rat liver microsomes assessed as compound remaining preincubated for 5 mins followed by NADPH addition measured after 45 mins by LC/MS analysis; assay type: ADME, Microsome; conditions: time 50 min, read-out: Stability; summary of the method: as §3
[16] = Metabolic stability in rat liver microsomes assessed as half life preincubated for 5 mins followed by NADPH addition measured upto 45 mins by LC/MS analysis; assay type: ADME, Microsome; conditions: time < 50 min
Summary of the method: (§4)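 Liver microsomes at 0.75 mg/mL final protein, with test article and NADPH regeneration system (6 mM) in 100 mM phosphate buffer, pH 7.4. Preincubated 5 min at 37 °C, then started with NADPH. Quenched with acetonitrile containing internal standard at 5, 15, 30 and 45 min, centrifuged, and percent remaining measured by LC/MS. Ketanserin served as reference.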

[17] = Metabolic stability in mouse liver microsomes assessed as intrinsic clearance preincubated for 5 mins followed by NADPH addition measured upto 45 mins by LC/MS analysis; assay type: ADME, Microsome; conditions: time < 50 min, read-out: CLH; summary of the method: as §4
[18] = AUC (0 to t) in ICR mouse at 1 mg/kg, iv measured for 0.08 to 24 hrs by LC-MS/MS analysis; assay type: ADME, organism-based; parameters: time 0.08-24 hrs, dose 1 mg/kg, route iv; conditions: in vivo
Summary of the method: (§5)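 Male ICR mice, single intravenous dose formulated in 5% DMSO, 4% ethanol, 5% Cremophor EL, 86% water. Blood sampled at 5, 15, 30 min, 1, 2, 4, 8 and 24 h; plasma stored at -20 °C. Compound quantified by LC-MS/MS, with parameters from non-compartmental analysis.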

[19] = AUC (0 to infinity) in ICR mouse at 1 mg/kg, iv measured for 0.08 to 24 hrs by LC-MS/MS analysis; assay type: ADME, organism-based; parameters: dose 1 mg/kg, time upper 24 hrs, time lower 0.08 hrs, route iv; conditions: in vivo; summary of the method: as §5
[20] = Half life in ICR mouse at 5 mg/kg, po measured for 0.25 to 24 hrs by LC-MS/MS analysis; assay type: ADME, organism-based; conditions: in vivo, time 0.25-24 hrs
Summary of the method: (§6)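 Male ICR mice dosed orally with a solution of 5% DMSO, 4% ethanol, 5% Cremophor EL and 86% water. Blood collected at 15, 30 min, 1, 2, 4, 6, 8 and 24 h; plasma stored at -20 °C. Plasma levels measured by LC-MS/MS; parameters by non-compartmental analysis, with bioavailability relative to the 1 mg/kg iv dose.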

[21] = Tmax in ICR mouse at 5 mg/kg, po measured for 0.25 to 24 hrs by LC-MS/MS analysis; assay type: ADME, organism-based; conditions: in vivo, time 0.25-24 hrs; summary of the method: as §6
[22] = Cmax in ICR mouse at 5 mg/kg, po measured for 0.25 to 24 hrs by LC-MS/MS analysis; assay type: ADME, organism-based; parameters: time upper 24 hrs, dose 5 mg/kg, time lower 0.25 hrs, route po; conditions: in vivo; summary of the method: as §6
[23] = AUC (0 to t) in ICR mouse at 5 mg/kg, po measured for 0.25 to 24 hrs by LC-MS/MS analysis; assay type: ADME, organism-based; parameters: time lower 0.25 hrs, dose 5 mg/kg, time upper 24 hrs, route po; conditions: in vivo; summary of the method: as §6
[24] = AUC (0 to infinity) in ICR mouse at 5 mg/kg, po measured for 0.25 to 24 hrs by LC-MS/MS analysis; assay type: ADME, organism-based; parameters: time upper 24 hrs, time lower 0.25 hrs, dose 5 mg/kg, route po; conditions: in vivo; summary of the method: as §6

Work on `Cc1cc(Cl)ccc1-c1cccc(COc2ccc(F)c(C(N)=O)c2F)c1` yielded an MIC (Staphylococcus aureus [1]) of 0.125 µg/mL (≈ 0.322 µM), an MIC (Bacillus subtilis [2]) of 0.008 µg/mL (≈ 0.0206 µM) and an MIC (Bacillus subtilis [3]) of 0.016 µg/mL (≈ 0.0413 µM). The MIC (Escherichia coli) was greater than 128 µg/mL, the MIC (Klebsiella pneumoniae) was greater than 128 µg/mL and the selectivity ratio [4] was greater than 645. For the same compound, the MBC (Staphylococcus aureus [5]) was 0.25 µg/mL (≈ 0.645 µM), the MBC (Bacillus subtilis [6]) was 0.063 µg/mL (≈ 0.162 µM) and the Selectivity ratio (Bacillus subtilis [7]) was 4. The Activity (Bacillus subtilis [8]) was greater than 60 um, the remaining at 0.5 h [9] was 19.1% and the remaining at 0.25 h [10] was 39%. For the same compound, the remaining at 0 min [11] was 100%, the remaining at 5 min [12] was 97.1% and the remaining at 0.25 h [13] was 86.2%. The remaining at 0.5 h [14] was 83.4%, the remaining at 0.75 h [15] was 10% and the half-life [16] was 13.6 min. For the same compound, the CLint scaled [17] was 1070 mL/min/kg, the AUC(0-t) [18] was 178 ng·h/mL and the AUC(0-inf) [19] was 179 ng·h/mL. It also gave a half-life [20] of 136 min, a Tmax [21] of 30 min and a Cmax [22] of 429 ng/mL. For the same compound, the AUC(0-t) [23] was 544 ng·h/mL and the AUC(0-inf) [24] was 559 ng·h/mL.
